Experimental data: the EternaBench riboswitch data

System: MS2 coat protein
Test: apparent Kd, MS2 coat protein; higher = weaker binding; RNA-MaP array; FMN 200 µM where present
In short: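 In 100 mM Tris-HCl pH 7.5, 80 mM KCl, 4 mM MgCl2, BSA, DTT, yeast tRNA and Tween-20, SNAP-549-labelled MS2 coat protein was titrated from 0.7 or 1.5 nM, doubling to 3 µM, over designs transcribed by stalled E. coli RNA polymerase on Illumina sequencing-chip clusters. This was done first without ligand, then with ligand held constant. After green signal was normalised to red-channel RNA signal and control-cluster median Fmax, the apparent Kd was taken as the median of filtered per-cluster binding-curve fits.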

[1] = designed as: OFF switch for flavin mononucleotide, no ligand
[2] = ligand present: flavin mononucleotide, designed as: OFF switch for flavin mononucleotide
[3] = designed as: ON switch for flavin mononucleotide, no ligand
[4] = ligand present: flavin mononucleotide, designed as: ON switch for flavin mononucleotide

| Sequence | apparent Kd [1] | apparent Kd [2] | apparent Kd [3] | apparent Kd [4] |
| --- | --- | --- | --- | --- |
| ACAUGAUAUGUAGGAUAUCACAUUAAUUGAUUAAUAUUUGAAUAUAGGAUUUGAGAAGGACAUUUACAUGAGGAUCACCCAUGU | 20.1 nM | 14.4 nM |  |  |
| CCAGUGCGGGUGGUAUGGCUAACAUGAGGAUCACCCAUGUUGCAGGAUAUCGGCCAGAUUGGGCGCGAGAAGGGCAACGCUGAA | 86.6 nM | 32.6 nM |  |  |
| CGAUCGUUGCAGAAGGUUAUUUUUUUAACAAUUCUCUUAACAUGAGGAUCACCCAUGUUUUUGAUGAAGGAUAUGCAAGGGUCG | 5.76 nM | 5.5 nM |  |  |
| CUAAGUGCCGGAGGAUAUACAUGAGGAUCACCCAUGUCAGUCUGUUUACAUGUAGAAGGCCGGCGAACAAAGGACUUGCCAAGA | 48.1 nM | 298 nM |  |  |
| AAAACUUCAGAGAAGGACCCAUUGGCGUAAUGGGUAGGAUAUCUGACUUGAGGUGUCCUGACAUGAGGAUCACCCAUGUAUAAA | 381 nM | 46 nM |  |  |
| CCGCCCUGAGGAUAUCCACCCUCAUACAUGAGGAUCACCCAUGUUCACCCUUGGGUUCCCGGAGAAGGCAGCCUUC | 566 nM | 548 nM |  |  |
| AAAAAACAUGAGGAUCACCCAUGUAAAAAAAUCACAGGAUAUAAGGUCGCGAAAGCGACCUUAGAAGGGUGAUCAA |  |  | 443 nM | 105 nM |
| UGAUAGGACAGAGGAUAUACAGAUAGGAUCUACUAUCCUCCUUAAAUAACAUGAGGAUCACCCAUGUAGAAGGCUGUCCUAUCU | 26.5 nM | 182 nM |  |  |
| CAAUGGUUCCUUAUACUCUCGUCACAUGAGGAUCACCCAUGUAGAAGGCAGCCGGGCUGUCAGGCUGAGGAUAUACAUUUAAAA | 17.8 nM | 54.9 nM |  |  |
| CAGCGAAAGUAGAAGGCAGUACUGUUACAGUACUGAGGAUAUACAUGAGGAUCACCCAUGUAAUAAAGCUGGAAAUAUAUAAUU | 6.41 nM | 7.33 nM |  |  |
| GGAAAACAUGAGGAUCACCCAUGUGAGGAUAUCGAUGUCCAAAAAAAAGUGCGGGACUCGAGAAGGCACUUGGU | 57.1 nM | 58.4 nM |  |  |
| GCCUCAUAGUAGAAGGGACUUAGACAGUUAAGCAUCUUGUACAAUUAACAUGAGGAUCACCCAUGUCAGGAUAUACUAAGAGGC | 8.02 nM | 9.49 nM |  |  |
| UUGGACGUCGUAGGAUAUGUAGGAUAUUCCUACAUGAGGAUCACCCAUGUUGACAUGGAAGAAGGACAGAUGGACGAUGUCCAU |  |  | 298 nM | 6.98 nM |
| UGCUACGUUUCGUAGCAGCUAGGUGAGGAUAUUCAAUUUUUCACAUGAGGAUCACCCAUGUAUGUGAAGAAGGCGCCUAGAAAA |  |  | 10.2 nM | 4.56 nM |
| AUACUUAAUGAAGGAUAUCUCAGCAUAAACCUGAGAGAAGGUCAUUAUUACAUGAGGAUCACCCAUGUUGUAGUUAAUGGGUAA | 352 nM | 341 nM |  |  |
| CGCGAAAACAUAGGAUAUUGUUACAUGAGGAUCACCCAUGUCAACCAUGUAGCUCGAAUUGUUGACAAGAAGGAUGAGGUCGCG |  |  | 48.3 nM | 103 nM |
| AUAUAAUAUCAGGAUAUGACUAGCUGCGGCUAGUCAGAAGGGAUGACAUGAGGAUCACCCAUGUGAUCAUAUAU | 33.2 nM | 151 nM |  |  |
| UUACUUCAUGAGAAGGACAUGAGGAUCACCCAUGUAGGAUAUCGUGGGAGACUGGUAUUGAAUCUUCGGAUUCAAUACCUGUCU |  |  | 59.7 nM | 9.3 nM |
| ACGGCUGUCAGAGGAUAUGGUUACAUGAGGAUCACCCAUGUCAAGGGUCUAAUUAAGUAUAACUACUAGAAGGCUGAUGGCCGA | 282 nM | 129 nM |  |  |
| UGAUACUAGGGAGGAUAUGGGAAGAUACAUGAGGAUCACCCAUGUUUAAGAAUGCCGAGAGGCAACUAGAAGGCCCUAGUACCU |  |  | 538 nM | 21.3 nM |
